# Source: the RNAGym collection of RNA variant scans (doi:10.1126/science.aae0568)
# This sample holds only a part of the variants without activity.
# B1: tRNA (parent)
# chain: GUUCCGUUGGCGUAAUGGUAACGCGUCUCCCUCCUAAGGAGAAGACUGCGGGUUCGAGUCCCGUACGGAACG
# Variants of: B1
# Experiment: yeast fitness relative to wild type (ratio to wild type); higher = fitter; tRNA-Arg(CCU), competitive growth, 37 C, YPD
# Procedure, shortened: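 Gene amplicons from the start population and from each of six end populations were read by 100-nucleotide paired-end sequencing. Those end populations came from pooled Saccharomyces cerevisiae strains carrying tRNA-Arg(CCU) gene variants at the native locus, competed in YPD at 37°C for 24 hours. Fitness relative to wild type was worked out from changes in genotype frequencies. Genotypes needed ≥ 100 starting reads, and estimates < 0.5 were set to 0.5.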
row,Variant,yeast fitness
1,GUUCCGUUGGCGUAAUGGUAACGCGUCUCCCUCAUACGGAGAAGACUGCGGGUUCGAGUCCCGUACCGGACG,≤ 0.5
2,GUUCCGUUGGCGUAAUGGUAACGCGUCUCCCUCAUAAGGAGAAGACUGCGGGUUCGAGUCCCGUAGGGAACG,0.647
3,GUUCCGUUGGCGUAAUGGUAACGCGUCUCCCUCAUAAGGAGAAGACUGCGGGUUCGAGUCCCGUAUGGAACG,0.764
4,GUUCCGUUGGCGUAAUGGUAACGCGUCUCCCUCAUAAGGAGAAGACUGCGGGUUCCAGUCCCGUACGGAACG,≤ 0.5
5,GUUCCGUUGGCGUAAUGGUAACGCGUCUCCCUCGUAAGGAGGAGACUGCGGGUUCGAGUCCUGUACGGAACG,0.589
6,GUUCCGUUGGCGUAAUGGUAACGCGUCUCCCUCAUAAGGAGAAGACUGCGGCUUCGAGUCCCCUACGGAACG,0.681
7,GUUCCGUUGGCGUAAUGGUAACGCGUCUCCCUCAUAAGGUGAAGACUGCGGGUUCGAGUCCCGUACGGAACG,0.705
8,GUUCCGUUGGCGUAAUGGUAACGCGUCUCCCUCAUAAGGGGAAGACUGCGGGUUCGAGUCCCGUACGGAACG,0.609
9,GUUCCGUUGGCGUAAUGGUAACGCGUCUCCCUCAUAAGGAGAAGACUGCGGGUUCGUGACCCGUACGGAACG,≤ 0.5
10,GUUCCGUUGGCGUAAUGGUAACGCGUCUCCCUCAUAAGGAGAAGGCUGCGGGUUCGAGUCCCCUACGGAACG,0.676
11,GUUCCGUUGGCGUAAUGGUAACGCGUCUCCCUCAUAAGGAGUAGACUGCGGGUUCGACUACUGUACGGAACG,0.571
12,GUUCCGUUGGCGUAAUGGUAACGCGUCUCCCUCAUAAGGAGUAGACUGCGGGUUCGAGUCGCGUUCGGAACG,≤ 0.5
13,GUUCCGUUGGCGUAAUGGUAACGCGUCUCCCUCAUACGGAGAAGACUGAGGGUUCGAGUCCCGUACGGAACG,0.522
14,GUUCCGUUGGCGUAAUGGUAACGCGUCUCCCUCAUAAGGAGAAGACUGCGGGUUGGAAUCCCGCCCGGAACG,≤ 0.5
15,GUUCCGUUGGCGUAAUGGUAACGCGUCUCCCUCGUAAGGAGCAGACUGCGCGUUCGAGUCCCGUACGGAACG,0.525
16,GUUCCGUUGGCGUAAUGGUAACGCGUCUCCCUCAUAAGGAGAAGACUGUGGGUUCGAGUCGCGUACGGAACG,≤ 0.5
17,GUUCCGUUGGCGUAAUGGUAACGCGUCUCCCUCGUACGGAGAAGACUGCGGGUUCAAGUCCCGUACGGAACG,0.527
18,GUUCCGUUGGCGUAAUGGUAACGCGUCUCCCUCGUAAGGAGCAGAUUGCGGGUAGGACUCCCGUAAGGAACG,≤ 0.5
19,GUUCCGUUGGCGUAAUGGUAACGCGUCUCCCUCGUAAGGUGAAGACAGCGGGUUCGAGUCCCGUACCGAACG,≤ 0.5
20,GUUCCGUUGGCGUAAUGGUAACGCGUCUCCCUCAUAAGGAGAAGACUGCGGGUUCGAGUCCCGUACGGAGCG,0.634
21,GUUCCGUUGGCGUAAUGGUAACGCGUCUCCCUCAUAAGGAGAAGACUGCGAGUUCGAGUCCCGUACGGAACG,0.656
22,GUUCCGUUGGCGUAAUGGUAACGCGUCUCCCUCAUAAGGAGAAGACUGCGGGUUCGAGUGCCGUACGGACCG,≤ 0.5
23,GUUCCGUUGGCGUAAUGGUAACGCGUCUCCCUCGUAAGGAGCAGACUGCGGGUUCGAGUCCCGUACGGAACG,0.573
24,GUUCCGUUGGCGUAAUGGUAACGCGUCUCCCUCAUAAGGAGUAGGCUGCGGGUUCGAGUCCCGUACGGAACG,≤ 0.5
25,GUUCCGUUGGCGUAAUGGUAACGCGUCUCCCUCAUAAGGUGAAGACUGCGGGUUCGAGUCCCGUACAGAACG,≤ 0.5

row,Variant,yeast fitness
1,GUUCCGUUGGCGUAAUGGUAACGCGUCUCCCUCAUAAGGAGAAGACUGCGGGUUCGAGUCCCGCACGGAACG,0.834
2,GUUCCGUUGGCGUAAUGGUAACGCGUCUCCCUCGUGAGGAGAAGACUGCGGGUUCGUGUCCCGUACGGAACG,≤ 0.5
3,GUUCCGUUGGCGUAAUGGUAACGCGUCUCCCUCGUAAGGAGGUGACUGCGGGUUCGAGUCCCGUACGGAACG,0.635
4,GUUCCGUUGGCGUAAUGGUAACGCGUCUCCCUCAUAAGGAGUAGACUGCGGGUUCGAGUCCCGUACGAAACG,≤ 0.5
5,GUUCCGUUGGCGUAAUGGUAACGCGUCUCCCUCAUAAGGAGAAGACUGCGGGUUCGAGUCCCGUUCGGAACG,0.736
6,GUUCCGUUGGCGUAAUGGUAACGCGUCUCCCUCAUAAGGAGAAGACUGCGGAUUCGAGUCGCAUACGGAACG,≤ 0.5
7,GUUCCGUUGGCGUAAUGGUAACGCGUCUCCCUCAUAAGGCGUAGACUGCGGGUUCGAGUCCCGUACGGAACG,≤ 0.5
8,GUUCCGUUGGCGUAAUGGUAACGCGUCUCCCUCAUAAGGCGAAGACUGCGGGUCCGAGUCCCGUAUGGAACG,0.623
9,GUUCCGUUGGCGUAAUGGUAACGCGUCUCCCUCAUAAGGAGAAGGCUGCGGGUUCGUGUCCCGUAUGGAACG,≤ 0.5
10,GUUCCGUUGGCGUAAUGGUAACGCGUCUCCCUCAUAAGGAGAAGCCUGCGGGUUCGAGUCCCGUACGGACCG,0.701
11,GUUCCGUUGGCGUAAUGGUAACGCGUCUCCCUCAUAAGGACAAGACUGCGGGUUCGAGUCCCGUACGGAACG,0.757
12,GUUCCGUUGGCGUAAUGGUAACGCGUCUCCCUCAUAAGGAGAAGACUGCGGGAUCGAGUCCCGUACGGAACG,0.541
13,GUUCCGUUGGCGUAAUGGUAACGCGUCUCCCUCAUAAGGAGAAGACUGCGGGCUCGAGUCCCGUACGGAACG,0.559
14,GUUCCGUUGGCGUAAUGGUAACGCGUCUCCCUCAUAAGGAGAUGACUGCGGGUUCGAGUCCCGUACGGAUCG,0.607
15,GUUCCGUUGGCGUAAUGGUAACGCGUCUCCCUCAUAAGGAGAAGACGGGGGGUUCGAGUGCCGUACGGAACG,0.571
16,GUUCCGUUGGCGUAAUGGUAACGCGUCUCCCUCAUAAGGAGAAGACUGCGGGUACGAGUCCCGUACAGAACG,≤ 0.5
17,GUUCCGUUGGCGUAAUGGUAACGCGUCUCCCUCGUAAGGCGAAGACUACGGGUUCGAGUCCCGUACGGAACG,≤ 0.5
18,GUUCCGUUGGCGUAAUGGUAACGCGUCUCCCUCAUAAGGAGAAGACUGCGGGUUCGUGUCCCGUACCGAACG,0.605
19,GUUCCGUUGGCGUAAUGGUAACGCGUCUCCCUCGUAAGGCGAAAACUGCGGGUUCGAGUCCCGUACGGAACG,≤ 0.5
20,GUUCCGUUGGCGUAAUGGUAACGCGUCUCCCUCAUAAGGAGAAGACUGCGGGUUCGAGUCCCGUACGUAACG,0.647
21,GUUCCGUUGGCGUAAUGGUAACGCGUCUCCCUCAUAAGGAGAAGACUGCGGGUUCGAGUCCCGUACGCAACG,0.841
22,GUUCCGUUGGCGUAAUGGUAACGCGUCUCCCUCGUCAGGAGAAGACUGCGGGUUGGAGUCCCGUACGGAACG,≤ 0.5
23,GUUCCGUUGGCGUAAUGGUAACGCGUCUCCCUCGUAAGGGGAAGACUGCGGGUUCGAGUCCCGUACGGAACG,0.642
24,GUUCCGUUGGCGUAAUGGUAACGCGUCUCCCUCGUACGGAGAAGACUGCGGGUUCGAGUCCAGUACGGAACG,≤ 0.5
25,GUUCCGUUGGCGUAAUGGUAACGCGUCUCCCUCAUAAGGAGUAGACUGCGGGUACGUGUCCCGUACGGAACG,0.511

row,Variant,yeast fitness
1,GUUCCGUUGGCGUAAUGGUAACGCGUCUCCCUCGUAUGGAGAAGACUGGGGGUUCGAGUCCCGUACGGAACG,0.576
2,GUUCCGUUGGCGUAAUGGUAACGCGUCUCCCUCGUAAGGUGACGAAUGCGGGUUCGAGUCCCCUACGGAACG,≤ 0.5
3,GUUCCGUUGGCGUAAUGGUAACGCGUCUCCCUCAUAAGGAGAAGACUGCGGGUUCGAGUGCCGUACGAAACG,0.688
4,GUUCCGUUGGCGUAAUGGUAACGCGUCUCCCUCGUCAGGAGAAGACUGCGGGUUCGAGUCCCGUACGGACCG,≤ 0.5
5,GUUCCGUUGGCGUAAUGGUAACGCGUCUCCCUCAUAAGGAAAAGACUGCGGGUUCGAGUCCUGUACGGAACG,≤ 0.5
6,GUUCCGUUGGCGUAAUGGUAACGCGUCUCCCUCAUAAGGAGAAGACUGAGGGUUCGAGGCCCGUAUGGAACG,≤ 0.5
7,GUUCCGUUGGCGUAAUGGUAACGCGUCUCCCUCAUAAGGAGAAGAAUGCGGGUUCGAGUCCCGUACGGAACG,0.691
8,GUUCCGUUGGCGUAAUGGUAACGCGUCUCCCUCAUAAGGAGAAGAGUGCGGGUUCGAGUCCCGUACGGAACG,0.693
9,GUUCCGUUGGCGUAAUGGUAACGCGUCUCCCUCAUAAGGAGAAGAUUGCGGGUUCGAGUCCCGUACGGAACG,0.615
10,GUUCCGUUGGCGUAAUGGUAACGCGUCUCCCUCAUAAGGAGAAGAUUGCGGGUUCGAGUCCCGUCCGGAACG,0.569
11,GUUCCGUUGGCGUAAUGGUAACGCGUCUCCCUCGUAAGGCGAUGACUGCGGGUUCGAGUCCCGUACGGAACG,≤ 0.5
12,GUUCCGUUGGCGUAAUGGUAACGCGUCUCCCUCAUAAGGAGACGACUGCGGGUUCGAGUCCCGUACAGAACG,0.537
13,GUUCCGUUGGCGUAAUGGUAACGCGUCUCCCUCAUAAGGAGAAGACUGCGGGUUUGAGUCCCGUACGGAACG,0.524
14,GUUCCGUUGGCGUAAUGGUAACGCGUCUCCCUCAUAAGGAGAAGACUGCGGGUUGGAGUCCCGUACGGAACG,0.517
15,GUUCCGUUGGCGUAAUGGUAACGCGUCUCCCUCAUAAGCAGAAGACUGCGGGUUCGAGUCCCGUACGGAACG,0.792
16,GUUCCGUUGGCGUAAUGGUAACGCGUCUCCCUCAUAAGGAAAAGACUGCGGGUUGGAGUCCCGUACGGAACG,≤ 0.5
17,GUUCCGUUGGCGUAAUGGUAACGCGUCUCCCUCGUAAGGGGAAGAGUGAGGGUUCGAGCCCCGUACGGAACG,0.55
18,GUUCCGUUGGCGUAAUGGUAACGCGUCUCCCUCAUAAGGAGAAGACUGCGGGUUCGCGUCCCGUACGGAACG,≤ 0.5
19,GUUCCGUUGGCGUAAUGGUAACGCGUCUCCCUCAUAAGGAGAAGACUGCGGGUUCGGGUCCCGUACGGAACG,0.715
20,GUUCCGUUGGCGUAAUGGUAACGCGUCUCCCUCAUAAGGAGAAGACUGCGGGUUCGAGGCCCGUACGGAACG,0.745
21,GUUCCGUUGGCGUAAUGGUAACGCGUCUCCCUCAUAAGGAGACGACUGCGGGUUCGAGUCCCGUCCGGAACG,≤ 0.5
22,GUUCCGUUGGCGUAAUGGUAACGCGUCUCCCUCAUAAGGAGAAGUAUGCAGGUCGGAGUCCCGUACGGAACG,≤ 0.5
23,GUUCCGUUGGCGUAAUGGUAACGCGUCUCCCUCGUUAGGAGAAGACUGCGGGUUCGAAUCCCGUACGGAACG,0.605
24,GUUCCGUUGGCGUAAUGGUAACGCGUCUCCCUCAUAAGGCGAAGACUGCGGGUUCGAGUCACGUACGGAACG,≤ 0.5
25,GUUCCGUUGGCGUAAUGGUAACGCGUCUCCCUCAUAAGGAGAAGACUGCCAGUUCGAGUCGCGUACGGAACG,≤ 0.5
